pIC50: −log10 of the molar value. Active and inactive are the calls of the source. The calls are words filed in the database; no cut-off is given here.
Legend:
HeLa [1] = experiment: Cytotoxicity against human HeLa cells after 3 days by MTT assay; format: functional, cell-based; settings: 72 h
Procedure, shortened: (§1)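 MTT assay. Exponentially growing cells were seeded at 8 × 10² cells/well and held 24 h at 37 °C in 5% CO₂. Compound from a 2 mM stock in 95% ethanol was added, with a maximum final concentration of 1 mM. Exposure lasted 3 days at 37 °C. MTT was added for 4 h, formazan dissolved in DMSO, and absorbance read at 540 nm. IC50s were estimated from survival plots.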

[2] = Cytotoxicity against mouse KBALB cells after 3 days by MTT assay; format: functional, cell-based; settings: 72 h; procedure, shortened: as §1
EMT6 [3] = experiment: Cytotoxicity against mouse EMT6 cells assessed as survival fraction ratio under hypoxic condition at 0.5 mM incubated for 30 mins followed by compound wash out measured after 10 to 14 days by clonogenic assay relative to control; format: functional
Procedure, shortened: (§2)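 Clonogenic radiosensitization. Cells (300000 per dish, DMEM/F12) were grown 24 h at 37 °C, 5% CO₂, then exposed to compound for 30 min. Hypoxic dishes were degassed by six vacuum/N₂ cycles, and all dishes were shaken 30 min at room temperature. Dishes were ⁶⁰Co γ-irradiated (0–20 Gy) under N₂ or air, then trypsinized and replated. Colonies were grown 10−14 days, stained, and counted, in triplicate. Surviving fractions at 18 Gy were taken from survival plots.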

EMT6 [4] = experiment: Cytotoxicity against mouse EMT6 cells after 3 days by MTT assay; format: functional, cell-based; settings: EMT6, 72 h; procedure, shortened: as §1
[5] = Cytotoxicity against mouse KBALB-STK cells after 3 days by MTT assay; format: functional, cell-based; settings: 72 h; procedure, shortened: as §1
[6] = Ratio of IAZA IC50 to compound IC50 for human MOO6X cells; format: functional
[7] = Cytotoxicity against human MOO6X cells assessed as survival fraction ratio under hypoxic condition at 0.5 mM incubated for 30 mins followed by compound wash out measured after 10 to 14 days by clonogenic assay relative to control; format: functional; procedure, shortened: as §2
HeLa [8] = experiment: Cytotoxicity against human HeLa cells assessed as survival fraction under hypoxic condition to hypoxic condition plus sensitizer at 0.5 mM after 30 mins by clonogenic assay relative to control
[9] = Cytotoxicity against human MOO6X cells after 3 days by MTT assay; format: functional, cell-based; settings: 72 h; procedure, shortened: as §1
[10] = molecular target: T1, Solute carrier family 2, facilitated glucose transporter member 2 (Homo sapiens) (UniProt P11168); experiment: Binding affinity to recombinant GLUT2 expressed in Xenopus oocytes assessed as inhibition of [14C]glucose uptake after 20 mins by liquid scintillation counting; format: cell-based; settings: Oocyte
T1 sequence (whole entry): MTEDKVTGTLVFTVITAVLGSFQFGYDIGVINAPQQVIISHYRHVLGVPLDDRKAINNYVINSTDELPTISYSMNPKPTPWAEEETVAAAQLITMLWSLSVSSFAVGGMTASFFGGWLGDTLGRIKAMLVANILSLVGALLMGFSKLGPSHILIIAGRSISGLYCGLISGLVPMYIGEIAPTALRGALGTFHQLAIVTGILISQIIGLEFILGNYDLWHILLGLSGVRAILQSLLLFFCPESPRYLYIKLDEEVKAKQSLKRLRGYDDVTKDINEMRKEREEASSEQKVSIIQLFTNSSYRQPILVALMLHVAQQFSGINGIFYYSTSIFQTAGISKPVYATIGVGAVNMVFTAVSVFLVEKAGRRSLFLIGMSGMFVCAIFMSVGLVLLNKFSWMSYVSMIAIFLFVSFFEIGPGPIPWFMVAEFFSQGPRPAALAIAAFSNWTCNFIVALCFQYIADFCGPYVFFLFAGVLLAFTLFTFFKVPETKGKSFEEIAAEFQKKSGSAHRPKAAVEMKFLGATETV
Procedure, shortened: (§3)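 Xenopus oocytes expressing the GLUT were incubated in groups of 10−12 in Na⁺ transport medium (Hepes, pH 7.5) with [¹⁴C]glucose (1 μCi/mL) and inhibitor for 20 min at 20 °C. Oocytes were washed six times in ice-cold medium, dissolved in 1% SDS, and counted by liquid scintillation. Uptake inhibition was plotted against inhibitor concentration; for GLUT-2, EC50 came from four-parameter logistic fitting.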

[11] = molecular target: T2, Solute carrier family 2, facilitated glucose transporter member 1 (Homo sapiens) (UniProt P11166); experiment: Binding affinity to recombinant GLUT1 expressed in Xenopus oocytes assessed as inhibition of [14C]glucose uptake after 20 mins by liquid scintillation counting; format: cell-based; settings: Oocyte; procedure, shortened: as §3
T2 sequence (whole entry): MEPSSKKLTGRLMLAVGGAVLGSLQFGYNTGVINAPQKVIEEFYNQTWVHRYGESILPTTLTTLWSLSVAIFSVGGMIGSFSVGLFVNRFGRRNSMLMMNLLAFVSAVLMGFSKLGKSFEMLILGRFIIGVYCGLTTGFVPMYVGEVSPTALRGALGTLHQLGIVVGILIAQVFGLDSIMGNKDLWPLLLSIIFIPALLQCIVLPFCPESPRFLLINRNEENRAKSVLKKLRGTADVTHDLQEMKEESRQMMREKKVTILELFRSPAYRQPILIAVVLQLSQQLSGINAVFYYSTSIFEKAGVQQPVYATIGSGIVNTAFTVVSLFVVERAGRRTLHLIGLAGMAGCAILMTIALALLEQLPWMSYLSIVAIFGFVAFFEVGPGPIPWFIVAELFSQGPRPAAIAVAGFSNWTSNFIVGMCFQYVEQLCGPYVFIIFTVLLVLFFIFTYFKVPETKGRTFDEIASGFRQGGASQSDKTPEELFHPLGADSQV

EMT6 [12] = experiment: Cytotoxicity against mouse EMT6 cells assessed as survival fraction ratio under hypoxic condition at 0.1 to 1 mM after 6 hrs relative to control; format: functional

Row | ED50 [10] [µM] | inhibition [11] | SMILES | pIC50 (HeLa [1]) | pIC50 [2] | Ratio (EMT6 [3]) | pIC50 (EMT6 [4]) | pIC50 [5] | Ratio IC50 [6] | Ratio [7] | Ratio (HeLa [8]) | pIC50 [9] | Ratio (EMT6 [12])
1 |  |  | O=[N+]([O-])c1nccn1CC(O)COC[C@H]1OC(O)[C@H](O)[C@@H](O)[C@@H]1O (mixture of isomers) | 3.30 | 3.30 | 1 | 3.22 | 3.30 | 10 | 1 | 1.2 | 4.30 | 
2 |  |  | O=[N+]([O-])c1nccn1CC([18F])COC[C@H]1OC(O)[C@H](O)[C@@H](O)[C@@H]1O (mixture of isomers) | < 3.00 | < 3.00 | 1.2 | < 3.00 | < 3.00 |  | 1.3 | 1.3 | < 3.00 | 
3 | 500 | Active | O=[N+]([O-])c1nccn1/C=C/COC[C@H]1OC(O)[C@H](O)[C@@H](O)[C@@H]1O (mixture of isomers) |  |  | 1.4 | < 3.00 |  |  | 1.3 | 1.7 |  | 
4 |  |  | O=[N+]([O-])c1nccn1[C@H]1O[C@H](C[123I])[C@@H](O)[C@@H]1O [IODOAZOMYCIN ARABINOSIDE] | < 3.00 | 3.30 |  | < 3.00 | 3.30 |  |  |  | < 3.00 | 1.5

From ChEMBL document CHEMBL2157868, “Design, synthesis, and preliminary biological evaluation of 6-O-glucose-azomycin adducts for diagnosis and therapy of hypoxic tumors” (J Med Chem, 2012)
